Measurements from ChEMBL document CHEMBL1134847, “Development of orally active nonpeptidic inhibitors of human neutrophil elastase” (J Med Chem, 2001).
pKi: −log10 of the molar value. Converted amounts (≈) assume the structure as drawn. One block for each molecule: values may come before it.

Columns and labels:
[1] = Solubility was determined at a pH of 5.5 using physiological saline; type: physicochemical; conditions: pH 5.5
How it was run: (§1)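 Solubility was measured in μg/mL in four vehicles: JP13th first fluid (pH ca. 1.2), 1/14 M phosphate citrate buffer (pH ca. 4.0), physiological saline (pH ca. 5.5) and 1/14 M phosphate buffer (pH ca. 7.4).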

[2] = Solubility was determined at a pH of 1.2 using first fluid (JP13th); type: physicochemical; conditions: pH 1.2; how it was run: as §1
[3] = Solubility was determined at a pH of […] using 1/14 M phosphate buffer; type: physicochemical; conditions: pH 7.4
Cricetinae gen. sp. [4] = experiment: (§2) Inhibition of HNE-induced lung hemorrhage in hamsters after oral administration of 30 mg/kg followed by intratracheal instillation of HNE (10 U/lung); type: functional
How it was run: (§3)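 Hamsters (n = 6-10) were dosed orally 1 h before intratracheal instillation of HNE (10 U/lung). The read-out was inhibition of the HNE-induced lung hemorrhage.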

Neutrophil elastase = target: T1, Neutrophil elastase (Homo sapiens, UniProt P08246); experiment: Binding constant derived from inhibition of elastase catalyzed hydrolysis of synthetic substrate
T1 sequence (P08246 whole entry): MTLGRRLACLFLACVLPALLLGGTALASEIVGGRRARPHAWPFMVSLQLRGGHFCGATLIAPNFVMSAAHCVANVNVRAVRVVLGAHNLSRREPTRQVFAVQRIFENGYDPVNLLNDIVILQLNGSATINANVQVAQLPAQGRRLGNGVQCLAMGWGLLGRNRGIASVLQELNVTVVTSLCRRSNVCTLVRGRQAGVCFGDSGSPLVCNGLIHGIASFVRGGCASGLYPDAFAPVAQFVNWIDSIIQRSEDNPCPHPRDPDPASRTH

Cricetinae gen. sp. [5] = experiment: Inhibition of HNE-induced lung hemorrhage in hamsters after oral administration followed by intratracheal instillation of HNE (10 U/lung); type: functional; how it was run: as §3
[6] = Half life after administering orally a dose of 3 mg/kg; type: ADME, organism-based; design: dose 3 mg/kg, route oral; conditions: rat, in vivo, po
How it was run: (§4)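 Unchanged drug measured in plasma over 0–24 h after dosing. Cmax recorded over 0–24 h, with Tmax as the time of Cmax. Half-life determined over 6–24 h after dosing. Mean ± SD, n = 4.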

[7] = Maximum concentration of […] drug in plasma recorded in the period of 0-24 hr after administering orally a dose of 30 mg/kg; type: ADME, organism-based; design: dose 30 mg/kg, route oral; conditions: rat, po; how it was run: as §4
[8] = Half life after administering intravenously a dose of 3 mg/kg; conditions: rat, in vivo, iv
[9] = Maximum concentration of […] drug in plasma recorded in the period of 0-24 hr after administering orally a dose of 10 mg/kg to a fasting rat; type: ADME, organism-based; design: dose 10 mg/kg, route oral; conditions: po; how it was run: as §4
[10] = Pharmacokinetic parameter AUC was evaluated when a dose of 1 mg/kg is administered orally to a fasting rat; type: ADME, organism-based; design: dose 1 mg/kg, route oral; conditions: in vivo, po
How it was run: (§5)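 Oral dosing as a suspension in 0.5% CMC; intravenous dosing as a solution in 35% HP-β-CD. Unchanged drug measured in plasma over 0–24 h after dosing. AUC is the integrated area under the concentration versus time curve. Oral bioavailability is taken from the […]. Mean ± SD, n = 4 (n = 3 for some i.v. groups).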

[11] = Pharmacokinetic parameter AUC was evaluated intravenous administration of 3 mg/kg; type: ADME, organism-based; design: dose 3 mg/kg, route intravenous; conditions: rat, in vivo; how it was run: as §5
[12] = Time of maximum concentration of the drug when administered orally a dose of 1 mg/kg to a fasting rat; type: ADME, organism-based; design: dose 1 mg/kg, route oral; conditions: in vivo, po; how it was run: as §4
[13] = Maximum concentration of […] drug in plasma recorded in the period of 0-24 hr after administering orally a dose of 1 mg/kg to a fasting rat; type: ADME, organism-based; design: dose 1 mg/kg, route oral; conditions: po; how it was run: as §4
[14] = Maximum concentration of […] drug in plasma recorded in the period of 0-24 hr after administering orally a dose of 3 mg/kg; type: ADME, organism-based; design: dose 3 mg/kg, route oral; conditions: rat, po; how it was run: as §4
[15] = Time of maximum concentration of the drug when administered orally at dose of 3 mg/kg; type: ADME, organism-based; design: dose 3 mg/kg, route oral; conditions: rat, in vivo, po; how it was run: as §4
[16] = Pharmacokinetic parameter AUC was evaluated when a dose of 3 mg/kg is administered orally to a fasting rat; type: ADME, organism-based; design: dose 3 mg/kg, route oral; conditions: in vivo, po
[17] = Half life after the administered orally a dose of 1 mg/kg to a fasting rat; type: ADME, organism-based; design: dose 1 mg/kg, route oral; conditions: in vivo, po; how it was run: as §4
[18] = Half life after administering orally a dose of 30 mg/kg; type: ADME, organism-based; design: dose 30 mg/kg, route oral; conditions: rat, in vivo, po; how it was run: as §4
[19] = Pharmacokinetic parameter AUC was evaluated when a dose of 30 mg/kg is administered orally; type: ADME, organism-based; design: dose 30 mg/kg, route oral; conditions: rat, in vivo, po; how it was run: as §5
[20] = Pharmacokinetic parameter AUC was evaluated when a dose of 10 mg/kg is administered orally to a fasting rat; type: ADME, organism-based; design: dose 10 mg/kg, route oral; conditions: in vivo, po; how it was run: as §5
[21] = Bioavailability was evaluated when a dose of 3 mg/kg was administered orally to a fasting rat; type: ADME, organism-based; conditions: in vivo, po; how it was run: as §5
[22] = Time of maximum concentration of the drug when administered orally a dose of 10 mg/kg to a fasting rat; type: ADME, organism-based; design: dose 10 mg/kg, route oral; conditions: in vivo, po; how it was run: as §4
[23] = Bioavailability was evaluated when a dose of 3 mg/kg was administered orally; type: ADME, organism-based; conditions: rat, in vivo, po; how it was run: as §5
[24] = Time of maximum concentration of the drug when administered orally a dose of 30 mg/kg; type: ADME, organism-based; design: dose 30 mg/kg, route oral; conditions: rat, in vivo, po; how it was run: as §4
[25] = Time of maximum concentration of the drug when administered orally a dose of 3 mg/kg to a fasting rat; type: ADME, organism-based; design: dose 3 mg/kg, route oral; conditions: in vivo, po; how it was run: as §4
[26] = Pharmacokinetic parameter AUC was evaluated when a dose of 3 mg/kg is administered orally; type: ADME, organism-based; design: dose 3 mg/kg, route oral; conditions: rat, in vivo, po
[27] = Half life after administering orally a dose of 3 mg/kg to a fasting rat; type: ADME, organism-based; design: dose 3 mg/kg, route oral; conditions: in vivo, po; how it was run: as §4
[28] = Maximum concentration of […] drug in plasma recorded in the period of 0-24 hr after administering orally a dose of 3 mg/kg to a fasting rat; type: ADME, organism-based; design: dose 3 mg/kg, route oral; conditions: po; how it was run: as §4
[29] = Half life after administering orally a dose of 10 mg/kg to a fasting rat; type: ADME, organism-based; design: dose 10 mg/kg, route oral; conditions: in vivo, po; how it was run: as §4
[30] = Solubility was determined at a pH of 4.0 using 1/14 M phosphate citrate buffer; type: physicochemical; conditions: pH 4; how it was run: as §1
Cricetinae gen. sp. [31] = experiment: as §2; type: functional, Cricetulus griseus; how it was run: as §3

solubility [1]: 1010 µg/mL (≈ 2230 µM) | solubility [2]: > 2000 µg/mL | solubility [3]: 310 µg/mL (≈ 685 µM)
Compound: CC(C)[C@H](NC(=O)Cn1c(-c2ccccc2)ncc(N)c1=O)C(=O)c1nnc(C(C)(C)C)o1

pKi (Neutrophil elastase): 6.14
Compound: CC(C)OC(=O)N1Cc2ccccc2C[C@H]1C(=O)N[C@H](C(=O)c1nnc(C(C)(C)C)o1)C(C)C
inhibition in vivo at 30 mg/kg (Cricetinae gen. sp. [4]): 0%

Compound: CC(C)[C@H](NC(=O)Cn1c(-c2ccc(F)cc2)ncc(N)c1=O)C(=O)c1nnc(Cc2ccccc2)o1
inhibition in vivo at 30 mg/kg (Cricetinae gen. sp. [4]): 53%

Compound: CC(C)[C@H](NC(=O)[C@@H]1CCCN1C(=O)[C@@H](NS(C)(=O)=O)C(C)C)C(=O)c1nnc(C(C)(C)C)o1
inhibition in vivo at 30 mg/kg (Cricetinae gen. sp. [4]): 17%

pKi (Neutrophil elastase): 7.67
Compound: COc1ccc(-c2nnc(C(=O)[C@@H](NC(=O)Cn3c(-c4ccc(F)cc4)ncc(N)c3=O)C(C)C)o2)cc1
inhibition in vivo at 30 mg/kg (Cricetinae gen. sp. [4]): 13%

Compound: CC(C)C(NC(=O)Cn1c(-c2ccc(F)cc2)ncc(N)c1=O)C(=O)c1nnc(C(C)(C)C)o1 (stereo not given)
ED50 (Cricetinae gen. sp. [5]): 10 mg/kg

Compound: CCCCc1nnc(C(=O)[C@@H](NC(=O)Cn2c(-c3ccc(F)cc3)ncc(N)c2=O)C(C)C)o1
inhibition in vivo at 30 mg/kg (Cricetinae gen. sp. [4]): 63%

half-life [6]: 5 h | Cmax [7]: 527 ng/mL | half-life [8]: 3 h | Cmax [9]: 351 ng/mL | AUC [10]: 230 ng·h/mL | AUC [11]: 1930 ng·h/mL | Tmax [12]: 0.31 h | Cmax [13]: 115 ng/mL | Cmax [14]: 174 ng/mL | Tmax [15]: 1.1 h | AUC [16]: 976 ng·h/mL | half-life [17]: 5.1 h | half-life [18]: 8.7 h | AUC [19]: 3050 ng·h/mL | AUC [20]: 2130 ng·h/mL | bioavailability [21]: 50.5% | Tmax [22]: 0.31 h | bioavailability [23]: 39.4% | Tmax [24]: 0.44 h | Tmax [25]: 0.63 h | AUC [26]: 760 ng·h/mL | half-life [27]: 4.5 h | Cmax [28]: 257 ng/mL | half-life [29]: 7.4 h
Compound: CC(C)C(NC(=O)Cn1c(-c2ccccc2)ncc(N)c1=O)C(=O)c1nnc(C(C)(C)C)o1 (stereo not given)
ED50 (Cricetinae gen. sp. [5]): 5.1 mg/kg

Compound: CC(C)[C@H](NC(=O)CN1C(=O)N[C@H](Cc2c[nH]c3ccccc23)C1=O)C(=O)c1nnc(C(C)(C)C)o1
inhibition in vivo at 30 mg/kg (Cricetinae gen. sp. [4]): 22%

Compound: CC(C)[C@H](NC(=O)Cn1c(-c2ccc(F)cc2)nccc1=O)C(=O)c1nnc(C(C)(C)C)o1
ED50 (Cricetinae gen. sp. [5]): 6.8 mg/kg

Compound: CC(C)[C@H](NC(=O)CN1C(=O)CN=C(c2ccc(Cl)cc2)c2ccccc21)C(=O)c1nnc(C(C)(C)C)o1
inhibition in vivo at 30 mg/kg (Cricetinae gen. sp. [4]): 22% | pKi (Neutrophil elastase): 7.24

solubility [2]: 499 µg/mL (≈ 970 µM) | solubility [3]: 20 µg/mL (≈ 38.9 µM) | solubility [30]: 26 µg/mL (≈ 50.5 µM)
Compound: CC(C)[C@H](NC(=O)Cn1c(-c2ccccc2)ncc(N)c1=O)C(=O)c1nnc(C(C)(C)c2ccccc2)o1
ED50 (Cricetinae gen. sp. [5]): 25 mg/kg

Compound: CC(C)[C@H](NC(=O)Cn1c(-c2ccc(F)cc2)nccc1=O)C(=O)c1nnc(C(C)(C)c2ccccc2)o1
inhibition in vivo at 30 mg/kg (Cricetinae gen. sp. [4]): 61%

Compound: CC(C)[C@H](NC(=O)Cn1c(-c2ccc(F)cc2)ncc(N)c1=O)C(=O)c1nnc(-c2ccccc2)o1
inhibition in vivo at 30 mg/kg (Cricetinae gen. sp. [31]): 9%

pKi (Neutrophil elastase): 8.29
Compound: CC(C)[C@H](NC(=O)[C@@H]1Cc2ccccc2N1C(=O)[C@@H](NC(=O)c1cccnc1)C(C)C)C(=O)c1nnc(C(C)(C)C)o1
inhibition in vivo at 30 mg/kg (Cricetinae gen. sp. [4]): 36%

pKi (Neutrophil elastase): 6.94
Compound: CC(C)OC(=O)N1c2ccccc2C[C@H]1C(=O)N[C@H](C(=O)c1nnc(C(C)(C)C)o1)C(C)C

Compound: Cc1cccc(Cc2nnc(C(=O)[C@@H](NC(=O)Cn3c(-c4ccc(F)cc4)ncc(N)c3=O)C(C)C)o2)c1
ED50 (Cricetinae gen. sp. [5]): 13 mg/kg
